Test results published in ChEMBL document CHEMBL3244222, “Synthesis of angiotensin II antagonists containing sarcosine in position 7” (J Med Chem, 1979).
Square brackets hold non-standard residues; d marks the D form. Peptide text beside a SMILES is read from it. Sar = CNCC(=O)O

Key:
Angiotensin II receptor = molecular target: T1, Angiotensin II receptor (Rattus norvegicus, UniProt P29089+P25095+P35351); assay: Antagonist activity at angiotensin 2 receptor in Sprague-Dawley rat uterus assessed as reduction of angiotensin 2-induced response pretreated for 2 mins followed by angiotensin 2 challenge for every 12 mins
T1 sequence (P29089 whole entry): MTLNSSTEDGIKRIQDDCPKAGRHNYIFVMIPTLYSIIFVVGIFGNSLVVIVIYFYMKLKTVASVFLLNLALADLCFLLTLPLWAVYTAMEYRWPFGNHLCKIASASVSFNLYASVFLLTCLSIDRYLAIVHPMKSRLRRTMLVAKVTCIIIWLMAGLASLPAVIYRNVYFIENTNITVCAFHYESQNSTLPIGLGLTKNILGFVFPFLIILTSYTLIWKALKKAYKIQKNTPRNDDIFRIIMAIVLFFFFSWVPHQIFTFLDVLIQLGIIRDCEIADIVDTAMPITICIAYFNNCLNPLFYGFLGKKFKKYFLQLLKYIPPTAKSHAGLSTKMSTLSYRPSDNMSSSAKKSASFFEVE
T1 sequence (P25095 whole entry): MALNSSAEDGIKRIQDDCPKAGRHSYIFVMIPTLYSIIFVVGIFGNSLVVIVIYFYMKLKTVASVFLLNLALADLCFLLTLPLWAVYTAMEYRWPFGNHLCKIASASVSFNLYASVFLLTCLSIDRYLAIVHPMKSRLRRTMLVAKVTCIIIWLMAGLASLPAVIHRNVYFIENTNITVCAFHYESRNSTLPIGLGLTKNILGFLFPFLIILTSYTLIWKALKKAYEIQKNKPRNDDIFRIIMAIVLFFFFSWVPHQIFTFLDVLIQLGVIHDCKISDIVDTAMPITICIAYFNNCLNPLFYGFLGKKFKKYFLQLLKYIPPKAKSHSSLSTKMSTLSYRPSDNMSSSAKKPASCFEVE
T1 sequence (P35351 whole entry): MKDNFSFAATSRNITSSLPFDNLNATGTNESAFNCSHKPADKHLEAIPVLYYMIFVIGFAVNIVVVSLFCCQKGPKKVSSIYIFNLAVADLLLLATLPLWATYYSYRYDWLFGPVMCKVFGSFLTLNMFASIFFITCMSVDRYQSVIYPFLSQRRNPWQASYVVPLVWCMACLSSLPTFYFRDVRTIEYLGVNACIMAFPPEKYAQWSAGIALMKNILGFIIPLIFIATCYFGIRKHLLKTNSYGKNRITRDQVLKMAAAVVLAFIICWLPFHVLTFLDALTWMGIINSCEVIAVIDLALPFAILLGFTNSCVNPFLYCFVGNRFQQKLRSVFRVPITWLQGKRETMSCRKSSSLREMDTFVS

[1] = molecular target: Angiotensin II receptor (Rattus norvegicus) (UniProt P29089+P25095+P35351); assay: Intrinsic myotropic activity at angiotensin 2 receptor in Sprague-Dawley rat uterus relative to [Ile5]angiotensin 2
Outline: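 Isolated uterus from diethylstilbestrol-primed female Sprague-Dawley rats (150-250 g), challenged every 12 min. Activity expressed relative to [Ile5]angiotensin II (MRC Research Standard A, 70/302). Mean ± SEM, with the number of experiments given.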

Rattus norvegicus = assay: Pressor activity in anesthetized vagotomized-ganglionic blocked rat model administered as bolus injection relative to [Ile5]angiotensin 2; assay type: functional
Outline: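 Anesthetized, vagotomized rats. Ganglion block with mecamylamine hydrochloride, 0.3 mg/100 g subcutaneous in 10% polyvinylpyrrolidone. Analogues given as bolus injections in a 2+2 assay against angiotensin II standard (MRC Research Standard A, 70/302). Mean ± SEM, with the number of experiments given.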

Structure (SMILES)	pA2 (Angiotensin II receptor)	Intrinsic activity [1] [%]	Activity (Rattus norvegicus) [%]
CC[C@H](C)[C@H](NC(=O)[C@@H]1CCCN1C(=O)[C@H](Cc1c[nH]cn1)NC(=O)[C@@H](NC(=O)[C@H](Cc1ccc(O)cc1)NC(=O)[C@@H](NC(=O)[C@H](CCCN=C(N)N)NC(=O)CNC)C(C)C)[C@@H](C)CC)C(=O)O		< 0.1	1.1
CC[C@H](C)[C@H](NC(=O)[C@H](Cc1ccc(O)cc1)NC(=O)[C@@H](NC(=O)[C@H](CCCNC(=N)N)NC(=O)CNC)C(C)C)C(=O)N[C@@H](Cc1cnc[nH]1)C(=O)N(C)CC(=O)N[C@@H](C)C(=O)O (H-[Sar]RVYIH[Sar]A-OH)	7	< 0.1	0.06
CC[C@H](C)[C@H](NC(=O)[C@H](Cc1ccc(O)cc1)NC(=O)[C@@H](NC(=O)[C@H](CCCNC(=N)N)NC(=O)CNC)C(C)C)C(=O)N[C@@H](Cc1cnc[nH]1)C(=O)N(C)CC(=O)N[C@@H](Cc1ccccc1)C(=O)O (H-[Sar]RVYIH[Sar]F-OH)		22	17
CC[C@H](C)[C@H](NC(=O)[C@H](Cc1ccc(O)cc1)NC(=O)[C@@H](NC(=O)[C@H](CCCNC(=N)N)NC(=O)CNC)C(C)C)C(=O)N[C@@H](Cc1cnc[nH]1)C(=O)N(C)CC(=O)N[C@@H](CC(C)C)C(=O)O (H-[Sar]RVYIH[Sar]L-OH)	7.4	< 0.1	0.21
CC[C@H](C)[C@H](NC(=O)[C@H](Cc1ccc(O)cc1)NC(=O)[C@@H](NC(=O)[C@H](CCCNC(=N)N)NC(=O)CNC)C(C)C)C(=O)N[C@@H](Cc1cnc[nH]1)C(=O)N(C)CC(=O)N[C@@H](CCSC)C(=O)O (H-[Sar]RVYIH[Sar]M-OH)	7.7	< 0.1	0.82

Now from value to compound, other results behind:

pA2 (Angiotensin II receptor)	Intrinsic activity [1] [%]	Structure (SMILES)	Activity (Rattus norvegicus) [%]
8.1	< 0.1	CC[C@H](C)[C@H](NC(=O)CN(C)C(=O)[C@H](Cc1cnc[nH]1)NC(=O)[C@@H](NC(=O)[C@H](Cc1ccc(O)cc1)NC(=O)[C@@H](NC(=O)[C@H](CCCNC(=N)N)NC(=O)CNC)C(C)C)[C@@H](C)CC)C(=O)O	0.7
7.4	< 0.1	CC[C@H](C)[C@H](NC(=O)[C@H](Cc1ccc(O)cc1)NC(=O)[C@@H](NC(=O)[C@H](CCCNC(=N)N)NC(=O)CNC)C(C)C)C(=O)N[C@@H](Cc1cnc[nH]1)C(=O)N(C)CC(=O)N[C@H](C(=O)O)[C@@H](C)OC (H-[Sar]RVYIH[Sar]T(Me)-OH)	0.13
8.4	0.7	CCC(C)C(NC(=O)CN(C)C(=O)[C@H](Cc1cnc[nH]1)NC(=O)[C@@H](NC(=O)[C@H](Cc1ccc(O)cc1)NC(=O)[C@@H](NC(=O)[C@H](CCCNC(=N)N)NC(=O)CNC)C(C)C)[C@@H](C)CC)C(=O)O (mixture of isomers)	12.5
